Reference: ChEMBL document CHEMBL1649166, “Relative contributions of the Candida albicans ABC transporters Cdr1p and Cdr2p to clinical azole resistance” (2009)
Converted amounts (≈) assume the structure as drawn.

Key:
Type in all cases: functional
[1] = system: Candida albicans; experiment: Antifungal activity against tac1/tac1 deficient Candida albicans SZY31 after 48 hrs; settings: SZY31, 48 h
Method in brief: (§1)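 Liquid microtiter broth assay in YPD, cells incubated 48 h at 30°C with drug (e.g. FLC 0.2–200 µg/ml; KTC 0.001–1.2 µg/ml). Growth read as OD620 and expressed relative to drug-free growth of the same strain. MIC50 taken as the first concentration reducing growth by 50%. Mean of three independent experiments, each in duplicate.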

[2] = system: Candida albicans; experiment: Antifungal activity against cdr2/cdr2 deficient Candida albicans STY7 after 48 hrs; settings: STY7, 48 h; method in brief: as §1
[3] = system: Candida albicans; experiment: Antifungal activity against cdr1/cdr1 deficient Candida albicans STY19 after 48 hrs; settings: STY19, 48 h; method in brief: as §1
[4] = system: Candida albicans; experiment: Antifungal activity against cdr1/cdr1/cdr2/cdr2 deficient Candida albicans STY31 after 48 hrs; settings: STY31, 48 h; method in brief: as §1
[5] = system: Candida albicans; experiment: Antifungal activity against azole-susceptible Candida albicans 5457 after 48 hrs; settings: Candida albicans, 5457, 48 h; method in brief: as §1
[6] = system: Candida albicans; experiment: Antifungal activity against azole-resistant Candida albicans 5674 after 48 hrs; settings: Candida albicans, 5674, 48 h; method in brief: as §1
[7] = system: Candida albicans; experiment: Ratio of MIC50 for Candida albicans 5674 to MIC50 for cdr1/cdr1/cdr2/cdr2 deficient Candida albicans STY31
Method in brief: (§2)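 Ratios use MIC50s from the YPD liquid microtiter assay (48 h, 30°C, OD620 growth relative to drug-free control). MIC50 is the first concentration giving a 50% growth reduction, as the mean of three independent experiments in duplicate. The MIC50 of one strain is divided by that of the other.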

[8] = system: Candida albicans; experiment: Ratio of MIC50 for Candida albicans 5674 to MIC50 for cdr2/cdr2 deficient Candida albicans STY7; method in brief: as §2
[9] = system: Candida albicans; experiment: Ratio of MIC50 for Candida albicans 5674 to MIC50 for Candida albicans STY47 expressing cdr2 gene; method in brief: as §2
[10] = system: Candida albicans; experiment: Ratio of MIC50 for Candida albicans 5674 to MIC50 for cdr1/cdr1 deficient Candida albicans STY19; method in brief: as §2
[11] = system: Candida albicans; experiment: Antifungal activity against Candida albicans STY47 expressing cdr2 gene after 48 hrs; settings: STY47, 48 h; method in brief: as §1
[12] = system: Candida albicans; experiment: Ratio of MIC50 for cdr1/cdr1 deficient Candida albicans STY19 to MIC50 for cdr1/cdr1/cdr2/cdr2 deficient Candida albicans STY31; method in brief: as §2
[13] = system: Candida albicans; experiment: Ratio of MIC50 for Candida albicans 5674 to MIC50 for tac1/tac1 deficient Candida albicans SZY31; method in brief: as §2

Row | SMILES | MIC50 [1] [µg/mL] | MIC50 [2] [µg/mL] | MIC50 [3] [µg/mL] | MIC50 [4] [µg/mL] | MIC50 [5] [µg/mL] | MIC50 [6] [µg/mL] | Ratio [7] | Ratio [8] | Ratio [9] | Ratio [10] | MIC50 [11] [µg/mL] | Ratio [12] | Ratio [13]
1 | C[C@@H]1[C@H](O)[C@@H](C)/C=C/C=C/C=C/C=C/C=C/C=C/C=C/[C@H](O[C@@H]2O[C@H](C)[C@@H](O)[C@H](N)[C@@H]2O)C[C@@H]2O[C@](O)(C[C@@H](O)C[C@@H](O)[C@H](O)CC[C@@H](O)C[C@@H](O)CC(=O)O[C@H]1C)C[C@H](O)[C@H]2C(=O)O [AMPHOTERICIN B] | 1 (≈ 1.08 µM) | 2 (≈ 2.16 µM) | 2 (≈ 2.16 µM) | 2 (≈ 2.16 µM) | 1 (≈ 1.08 µM) | 2 (≈ 2.16 µM) | – | – | – | – | – | – | –
2 | OC(Cn1cncn1)(Cn1cncn1)c1ccc(F)cc1F [FLUCONAZOLE] | 6.2 (≈ 20.2 µM) | 100 (≈ 327 µM) | 25 (≈ 81.6 µM) | 0.4 (≈ 1.31 µM) | 3.1 (≈ 10.1 µM) | 150 (≈ 490 µM) | 375 | 1.5 | 16 | 6 | 6.3 (≈ 20.6 µM) | – | –
3 | OCCN1CCN(CCCN2c3ccccc3Sc3ccc(C(F)(F)F)cc32)CC1 [FLUPHENAZINE] | 38 (≈ 86.9 µM) | 75 (≈ 171 µM) | 50 (≈ 114 µM) | 25 (≈ 57.1 µM) | 75 (≈ 171 µM) | 75 (≈ 171 µM) | – | 1 | – | 1.5 | – | 2 | 2
4 | CCC(C)n1ncn(-c2ccc(N3CCN(c4ccc(OCC5COC(Cn6cncn6)(c6ccc(Cl)cc6Cl)O5)cc4)CC3)cc2)c1=O (stereo unspecified) [ITRACONAZOLE] | 0.0063 (≈ 0.00893 µM) | 0.2 (≈ 0.283 µM) | 0.025 (≈ 0.0354 µM) | 0.0004 (≈ 0.000567 µM) | 0.0125 (≈ 0.0177 µM) | 0.2 (≈ 0.283 µM) | 500 | 1 | – | 8 | – | – | –
5 | CC(=O)N1CCN(c2ccc(OCC3COC(Cn4ccnc4)(c4ccc(Cl)cc4Cl)O3)cc2)CC1 (stereo unspecified) [KETOCONAZOLE] | 0.009 (≈ 0.0169 µM) | 0.4 (≈ 0.753 µM) | 0.15 (≈ 0.282 µM) | 0.002 (≈ 0.00376 µM) | 0.018 (≈ 0.0339 µM) | 0.6 (≈ 1.13 µM) | 300 | 1.5 | – | 4 | – | – | –
6 | CC/N=c1\cc2oc3cc(NCC)c(C)cc3c(-c3ccccc3C(=O)OCC)c-2cc1C.Cl [RHODAMINE 6G HYDROCHLORIDE] | 2 | 16 | 8 | 8 | 8 | 16 | – | – | – | – | – | – | –
